From publication PMC3085913 (NeuroImage, 2011)
“Also recorded” adds a separate entry of the source.

Columns and labels:
blood brain barrier = conditions: rodents, after intra-arterial carotid injection; ref McCarty et al., 2009; cited from earlier work
humans = conditions: patients, ref Castillo et al., 2009, Tang and Lobel; cited from earlier work
[1] = system: N2a mouse neuroblastoma cells; assay: MTS cell proliferation; assay type: cell-based; conditions: 72 hrs
[2] = system: Aβ plaques in APP and APP/PS1 transgenic AD mice; conditions: MRI after injection; ref Wadghiri et al., 2003; cited from earlier work
[3] = system: APP/PS1 Tg versus wild-type mouse brain (amyloid plaques); assay: Voxel-based morphometry; assay type: in vivo; conditions: for VBM cluster T-score: WT n=12 vs AD Tg n=13; for VBM cluster Extent: WT n=12 vs AD Tg n=13 after contrast injection
[4] = system: APP/PS1 Tg and wild-type mice; assay: Toxicity observed in experimental animals; assay type: in vivo, mouse; conditions: 0.2 mmol Fe/kg femoral i.v. with 15% mannitol
[5] = system: amyloid plaques in APP/PS1 Tg and wild-type mouse brain; assay type: in vivo; conditions: two 14-month-old APP/PS1 mice, before and 6 hs after contrast injection; data not shown
Summary of the method: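 Mice received the test conjugate at 0.2 mmol Fe/kg in 200 μl 15% mannitol/PBS by right femoral vein infusion at 60 μl/min, under isoflurane (2.5% induction, 1–1.5% maintenance). Scanned 6 h post-injection; two 14-month-old APP/PS1 mice were also scanned pre-injection. 3D four-echo acquisition; third echo (TE=12.3 ms) gave the T2*-weighted images. Checked against matched immunostained sections.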

[6] = system: APP/PS1 Tg and wild-type mouse brain (amyloid plaques); assay: ROI-based absolute T2* measurement, in vivo μMRI; conditions: contrast injected APP/PS1 Tg versus contrast injected wild-type mice
[7] = system: amyloid plaques in APP/PS1 Tg mouse brain; assay type: in vivo; conditions: femoral i.v. with mannitol; third echo, TE = 17.5
Summary of the method: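 Aged 13–17-month APP/PS1 mice and age-matched C57Bl/6J controls received the test conjugate at 0.2 mmol Fe/kg in 200 μl 15% mannitol/PBS, infused via right femoral vein at 60 μl/min under isoflurane. Later: pentobarbital 150 mg/kg i.p., transaortic perfusion with PBS then 4% paraformaldehyde. Extracted brains scanned overnight, up to four together; third echo of four-echo set. 6E10/4G8 histology for matching. 13 Tg vs 12 wild-type.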

Compound: OC[C@@H](O)[C@@H](O)[C@H](O)[C@H](O)CO [mannitol]
- time of maximum BBB disruption, intra-arterial carotid (blood brain barrier): 5 min
- tolerability of intravenous mannitol (in words) (humans): much better tolerated and is used safely in patients

Compound: Aβ1-42: Aβ 1-42 peptide synthesized in the W.M. Keck Facility at Yale University [reference compound]
- reduction in cell viability ([1]; 10 μM, MTS, 490 nm, percent of non-treated control): 50%

Compound: MION-Aβ1-40: Aβ1-40 magnetically labeled with monocrystalline iron oxide nanoparticles (MION)
- plaque visualization as hypointense spots (in words) [2]: hypointense spots characterized by loss of signal intensity

Compound: USPIO-Aβ1-42: ultrasmall superparamagnetic iron oxide (USPIO) nanoparticles linked to Aβ1-42 peptide using standard EDC/NHS coupling methods
- VBM difference in cerebellum (in words) ([3]; APP/PS1 (n=13) versus wild-type (n=12), USPIO-Aβ1-42 injected): No differences were seen in the cerebellum
- VBM cluster T-score ([3]; cluster AuD, Cortex (R)): 3.02
- VBM cluster Extent ([3]; cluster AuD, Cortex (R)): 1388 voxels
- VBM cluster T-score ([3]; cluster FrA, Cortex (L)): 5.03
- VBM cluster Extent ([3]; cluster FrA, Cortex (L)): 1123 voxels
- VBM cluster T-score ([3]; cluster HDB, Cortex (R)): 4.02
- VBM cluster Extent ([3]; cluster HDB, Cortex (R)): 685 voxels
- VBM cluster T-score ([3]; cluster LEnt, Cortex (L)): 3.78
- VBM cluster Extent ([3]; cluster LEnt, Cortex (L)): 656 voxels
- VBM cluster T-score ([3]; cluster M1, Cortex (L)): 3.48
- VBM cluster T-score ([3]; cluster M2, Cortex (R)): 3.71
- VBM cluster T-score ([3]; cluster PoDG, Hippocampus (R)): 4.42
- VBM cluster Extent ([3]; cluster PoDG, Hippocampus (R)): 20830 voxels
- VBM cluster T-score ([3]; cluster RSG, Cortex (L)): 5.00
- VBM cluster Extent ([3]; cluster RSG, Cortex (L)): 1624 voxels
- VBM cluster T-score ([3]; cluster S1BF, Cortex (L)): 4.92
- VBM cluster Extent ([3]; cluster S1BF, Cortex (L)): 36911 voxels
- VBM cluster T-score ([3]; cluster S1FL, Cortex (L)): 3.30
- VBM cluster Extent ([3]; cluster S1FL, Cortex (L)): 653 voxels
- VBM cluster T-score ([3]; cluster S1FL, Cortex (R)): 4.27
- VBM cluster Extent ([3]; cluster S1FL, Cortex (R)): 4637 voxels
- VBM cluster T-score ([3]; cluster SuG, Colliculus (R)): 4.72
- VBM cluster Extent ([3]; cluster SuG, Colliculus (R)): 2194 voxels
- toxicity in experimental animals (in words) [4]: no evidence of toxicity in our experimental animals
- amyloid plaque detection pre- versus postinjection [5]: Amyloid plaques were only detected in the postinjection images
- p, T2* difference in left and right cortex (Figure 5C) [6]: < 0.01
- plaque detection on ex vivo μMRI, APP/PS1 mice [7]: Amyloid plaques were also detected; also recorded: Many plaques can be detected in APP/PS1 mice
- cell viability, USPIO versus USPIO-Aβ1-42 (significance in words) ([1]; bound Aβ1-42 10 μM, Newman-Keuls post-hoc): did not differ significantly
- cell viability versus control untreated cells (significance in words) ([1]; bound Aβ1-42 10 μM, USPIO matched, Newman-Keuls post-hoc): did not differ significantly
